Experimental data taken from ChEMBL document CHEMBL4017509, “A Dual Modulator of Farnesoid X Receptor and Soluble Epoxide Hydrolase To Counter Nonalcoholic Steatohepatitis” (J Med Chem, 2017).
Calls of active or inactive are those of the source. The rule behind the calls is not given here.

Columns and labels:
[1] = target: T1, Bile acid receptor (Homo sapiens) (UniProt Q96RI1); assay: Transactivation of FXR in human HepG2 cells assessed as BSEP mRNA expression at 1 uM after 8 to 16 hrs by SYBR green based qRT-PCR analysis relative to DMSO control; assay type: cell-based
T1 sequence (whole entry): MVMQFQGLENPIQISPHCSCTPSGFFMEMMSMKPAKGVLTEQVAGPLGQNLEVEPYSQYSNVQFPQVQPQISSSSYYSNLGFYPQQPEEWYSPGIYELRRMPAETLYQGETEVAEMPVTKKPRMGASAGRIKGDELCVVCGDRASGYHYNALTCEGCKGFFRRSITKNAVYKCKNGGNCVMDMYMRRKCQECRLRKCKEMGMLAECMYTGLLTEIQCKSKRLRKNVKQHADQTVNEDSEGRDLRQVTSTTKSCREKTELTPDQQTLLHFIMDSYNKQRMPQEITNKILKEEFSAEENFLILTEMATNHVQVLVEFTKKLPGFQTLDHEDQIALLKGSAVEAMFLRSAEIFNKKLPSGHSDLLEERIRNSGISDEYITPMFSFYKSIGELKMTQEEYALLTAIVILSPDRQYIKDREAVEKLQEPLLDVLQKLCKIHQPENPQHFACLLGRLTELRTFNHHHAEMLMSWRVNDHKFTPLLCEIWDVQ
Summary of the method: (§1)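 HepG2 cells incubated with test compound (0.1 and 1 μM) or 0.1% DMSO for 8 or 16 h, washed in cold PBS, RNA extracted; target mRNA by SYBR Green qRT-PCR, duplicate samples, ≥4 independent experiments; comparative ΔΔCt with GAPDH reference, vehicle set as 100%.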

[2] = target: T1, Bile acid receptor (Homo sapiens); assay: Transactivation of FXR in human HepG2 cells assessed as SHP mRNA expression at 1 uM after 8 to 16 hrs by SYBR green based qRT-PCR analysis relative to DMSO control; assay type: cell-based; summary of the method: as §1
[3] = target: T1, Bile acid receptor (Homo sapiens); assay: Transactivation of FXR in human HepG2 cells assessed as SREBP1c mRNA expression at 1 uM after 8 to 16 hrs by SYBR green based qRT-PCR analysis relative to DMSO control; assay type: cell-based; summary of the method: as §1
[4] = target: T1, Bile acid receptor (Homo sapiens); assay: Transactivation of FXR in human HepG2 cells assessed as FGF19 mRNA expression at 1 uM after 8 to 16 hrs by SYBR green based qRT-PCR analysis relative to DMSO control; assay type: cell-based; summary of the method: as §1
[5] = target: T2, Bifunctional epoxide hydrolase 2 (Homo sapiens) (UniProt P34913); assay: Inhibition of sEH in human HepG2 cells assessed as NF-kappaB mRNA expression at 1 uM after 8 to 16 hrs by SYBR green based qRT-PCR analysis relative to DMSO control; assay type: cell-based
T2 sequence (whole entry): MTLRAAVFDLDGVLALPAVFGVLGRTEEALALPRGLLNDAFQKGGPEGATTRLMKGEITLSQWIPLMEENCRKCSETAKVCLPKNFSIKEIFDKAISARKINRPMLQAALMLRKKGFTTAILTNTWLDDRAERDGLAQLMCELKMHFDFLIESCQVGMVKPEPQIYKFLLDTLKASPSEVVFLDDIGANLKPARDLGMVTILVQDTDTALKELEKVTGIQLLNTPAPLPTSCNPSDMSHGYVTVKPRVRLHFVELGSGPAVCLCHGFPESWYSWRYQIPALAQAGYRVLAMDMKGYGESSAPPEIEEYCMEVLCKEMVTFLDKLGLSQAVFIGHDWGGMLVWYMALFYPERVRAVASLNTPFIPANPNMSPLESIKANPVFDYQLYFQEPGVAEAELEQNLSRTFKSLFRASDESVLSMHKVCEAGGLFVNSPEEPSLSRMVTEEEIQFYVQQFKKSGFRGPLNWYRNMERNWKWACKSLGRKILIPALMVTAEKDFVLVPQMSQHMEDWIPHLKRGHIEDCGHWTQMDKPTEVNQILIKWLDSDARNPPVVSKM
Summary of the method: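 HepG2 cells treated with compound or 0.1% DMSO vehicle; NF-κB mRNA quantified by SYBR Green qRT-PCR, comparative ΔΔCt with GAPDH reference; expressed as % of vehicle (100%).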

[6] = target: T2, Bifunctional epoxide hydrolase 2 (Homo sapiens); assay: Inhibition of sEH in human HuT-78 cells assessed as reduction in Pam3CSK4-stimulated TNFalpha release preincubated for 24 hrs followed by Pam3CSK4 addition measured after 18 hrs by ELISA; assay type: cell-based
Summary of the method: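 HuT-78 cells in RPMI 1640 with 10% heat-inactivated FCS, 2.0 × 10^6 cells/well, exposed to compound (0.1% DMSO) for 24 h; medium then replaced with fresh compound plus Pam3CSK4 20 ng/mL for 18 h; supernatant TNFα measured by ELISA (absorbance 450 nm); each concentration repeated independently at least three times.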

[7] = target: T2, Bifunctional epoxide hydrolase 2 (Homo sapiens); assay: Inhibition of sEH in primary human monocytes-derived macrophages assessed as reduction in LPS-stimulated IL-12p70 release at 1 uM after 16 hrs by cytometric bead array method; assay type: cell-based
Summary of the method: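 Human blood monocytes isolated by dextran sedimentation/Nycoprep and adherence, differentiated to macrophages with GM-CSF 10 ng/mL for 7 days plus IFNγ 10 ng/mL for final 48 h; stimulated with LPS 100 ng/mL together with compound for 16 h; supernatant IL-12p70 measured by cytometric bead array on flow cytometer.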

Bile acid receptor [8] = target: T3, Bile acid receptor (Homo sapiens, UniProt Q96RI1); assay: Transactivation of human FXR expressed in human HeLa cells co-expressing BSEP after 24 hrs by dual-glo luciferase reporter gene assay; assay type: cell-based
T3 sequence (Q96RI1 whole entry): T1 sequence (whole entry)
Summary of the method: (§2)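 HeLa cells in DMEM/10% FCS at 37 °C, 5% CO2; switched to 0.5% charcoal-stripped FCS before calcium phosphate co-transfection with pcDNA3-hFXR, pSG5-hRXR, BSEP promoter–firefly luciferase reporter and pRL-SV40 renilla. Compound in 0.1% DMSO, phenol red-free medium, 24 h.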

[9] = target: T1, Bile acid receptor (Homo sapiens); assay: Transactivation of human FXR expressed in human HeLa cells co-expressing BSEP at 50 uM after 24 hrs by dual-glo luciferase reporter gene assay relative to GW4064; assay type: cell-based; summary of the method: as §2
[10] = target: T4, Bifunctional epoxide hydrolase 2 (Homo sapiens, UniProt P34913); assay: Inhibition of recombinant human sEH using PHOME as substrate preincubated for 30 mins followed by substrate addition measured for 30 mins by fluorescence photometric method; details: read-out: IC50
T4 sequence (P34913 whole entry): T2 sequence (whole entry)
Summary of the method: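 Recombinant human sEH in Bis-Tris buffer pH 7, 0.1 mg/mL BSA, 0.01% Triton X-100 (final), preincubated 30 min at room temperature with compound (1% DMSO final). PHOME added at 50 μM final; 6-methoxynaphthaldehyde fluorescence read each minute for 30 min.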

[11] = Aqueous solubility of compound at 5 mg after 24 hrs by HPLC analysis; assay type: physicochemical
Bile acid receptor [12] = target: T3, Bile acid receptor; assay: Transactivation of FXR in human HepG2 cells assessed as CYP7A1 mRNA expression at 3 uM after 8 to 16 hrs by SYBR green based qRT-PCR analysis relative to DMSO control; assay type: ADME, cell-based
Summary of the method: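 HepG2 cells treated 8 or 16 h with compound or 0.1% DMSO, washed in cold PBS, RNA extracted; SYBR Green qRT-PCR in duplicate, ≥4 independent experiments (n = 3 for CD36/FAM3A). ΔΔCt method with GAPDH reference; expression as % of vehicle (100%). Pioglitazone 1 μM used as positive control for the PPARγ genes.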

[13] = target: T2, Bifunctional epoxide hydrolase 2 (Homo sapiens); assay: Inhibition of sEH in primary human monocytes-derived macrophages assessed as reduction in LPS-stimulated IL-12p70 release at 10 uM after 16 hrs by cytometric bead array method; assay type: cell-based
Summary of the method: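 Blood monocytes isolated by dextran sedimentation and Nycoprep gradient, adherence-selected 1 h, differentiated with GM-CSF 10 ng/mL for 7 days plus IFNγ 10 ng/mL for last 48 h. Stimulated with LPS 100 ng/mL plus compound for 16 h; supernatant IL-10 and IL-12p70 measured by cytometric bead array flow cytometry.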

[14] = target: T2, Bifunctional epoxide hydrolase 2 (Homo sapiens); assay: Inhibition of sEH in human HepG2 cells assessed as NF-kappaB mRNA expression at 10 uM after 8 to 16 hrs by SYBR green based qRT-PCR analysis relative to DMSO control; assay type: cell-based

## CC[C@H]1[C@@H](O)[C@@H]2[C@H](CC[C@]3(C)[C@@H]([C@H](C)CCC(=O)O)CC[C@@H]23)[C@@]2(C)CC[C@@H](O)C[C@@H]12
[1]
  Activity: 970%
[2]
  Activity: 416%
[3]
  Activity: 51%
[4]
  Activity: 640%
[5]
  inhibition: 29%
[6]
  inhibition: inactive
[7]
  inhibition: Active

## CC(C)(C)c1ccc(C(=O)NCc2ccc(NC(=O)C(F)(F)F)cc2Cl)cc1
Bile acid receptor [8]
  EC50: 14 nM
[9]
  Emax: 21%
[10]
  IC50: 8.9 nM
[11]
  solubility at 24 h: < 0.1 µg/mL

## CC(C)c1onc(-c2c(Cl)cccc2Cl)c1COc1ccc(/C=C/c2cccc(C(=O)O)c2)c(Cl)c1
Bile acid receptor [12]
  Activity: 0.03%

## O=C(Nc1ccc(I)cc1)NC1CCCCC1
[13]
  inhibition: Active
[14]
  inhibition: 22.9%
